Measurements from ChEMBL document CHEMBL4689842, “EUbOPEN Chemogenomics Library wave 1” (2021).
Values joined by “and” are separate entries in the source; they are usually repeats but may differ in a detail not shown here. Equal values may be shown once.

How the values were obtained:
Assay type in all cases: toxicity, cell-based
Fibroblast [1] = experiment: Multiplex assay against human fibroblast; conditions: 10 µM, compound concentration 10 uM
Summary of the method: (§1)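 Hoechst33342, BioTracker Green Microtubule Cytoskeleton Dye, MitoTracker Red and Annexin V Alexa Fluor 680 were added to live cells at seeding, and imaging on a CQ1 microscope at 37°C and 5% CO2 followed compound addition. Gating by CellPathfinder machine learning separated cells into Hoechst high-intensity objects or normal cells, then normal cells into healthy, pyknosed or fragmented nuclei, then pyknosed cells into mitotic or apoptotic. Per cents of healthy-nucleus cells are reported for the tubulin, mitochondrial-mass and membrane-permeability phenotypes.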

HEK-293T [2] = experiment: Incucyte cell viability with HEK293T; conditions: human, 10 µM, compound concentration 10 uM; note: filed as whole numbers so only -1 and 0 and 1 occur
U2OS [3] = experiment: Multiplex assay against U2OS; conditions: human, 10 µM, compound concentration 10 uM; summary of the method: as §1
Fibroblast [4] = experiment: Incucyte cell viability with human fibroblast; conditions: 10 µM, compound concentration 10 uM; note: filed as whole numbers so only -1 and 0 and 1 occur
U2OS [5] = experiment: Incucyte cell viability with U2OS; conditions: human, 10 µM, compound concentration 10 uM; note: filed as whole numbers so only -1 and 0 and 1 occur
HEK-293T [6] = experiment: Multiplex assay against HEK293T; conditions: human, 10 µM, compound concentration 10 uM; summary of the method: as §1;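 for Population Tubulin-Different-Phenotype (%): share of the cells with healthy nuclei that show this phenotype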
[7] = 0 h, replicate number 1, timepoint 0 hours
[8] = 6 h, replicate number 1, timepoint 6 hours
[9] = 12 h, replicate number 1, timepoint 12 hours
[10] = 18 h, replicate number 1, timepoint 18 hours
[11] = 24 h, replicate number 1, timepoint 24 hours

Structure (SMILES): CCN(CC)S(=O)(=O)Nc1cccc(-c2ccc3c(NC(=O)C4CC4)n[nH]c3c2)c1
- Population Apoptotic (%) (Fibroblast [1]; 12 h, replicate 1): 81%
- Population Fragmented Nuclei (%) (Fibroblast [1]; 12 h, replicate 1): 23% and 19%
- Population Healthy Nuclei (%) (Fibroblast [1]; 12 h, replicate 1): 64% and 56%
- Population Hoechst High Intensity Objects (%) (Fibroblast [1]; 12 h, replicate 1): 13% and 11%
- Population Membrane Permeable-Phenotype (%) (Fibroblast [1]; 12 h, replicate 1): 9% and 5%
- Population Mitochondria Different-Phenotype (%) (Fibroblast [1]; 12 h, replicate 1): 2% and 6%
- Population Mitotic Cells (%) (Fibroblast [1]; 12 h, replicate 1): 18%
- Population Normal (%) (Fibroblast [1]; 12 h, replicate 1): 86% and 88%
- Population Pyknosed Nuclei (%) (Fibroblast [1]; 12 h, replicate 1): 11% and 23%
- Population Tubulin-Different-Phenotype (%) (Fibroblast [1]; 12 h, replicate 1): 5% and 7%
- Total Cell Count (Fibroblast [1]; 12 h, replicate 1): 220 and 309
- Population Apoptotic (%) (Fibroblast [1]; 12 h, replicate 2): 66% and 40%
- Population Fragmented Nuclei (%) (Fibroblast [1]; 12 h, replicate 2): 72% and 55%
- Population Healthy Nuclei (%) (Fibroblast [1]; 12 h, replicate 2): 17% and 34%
- Population Hoechst High Intensity Objects (%) (Fibroblast [1]; 12 h, replicate 2): 48% and 35%
- Population Membrane Permeable-Phenotype (%) (Fibroblast [1]; 12 h, replicate 2): 20% and 11%
- Population Mitotic Cells (%) (Fibroblast [1]; 12 h, replicate 2): 33% and 60%
- Population Normal (%) (Fibroblast [1]; 12 h, replicate 2): 51% and 65%
- Population Pyknosed Nuclei (%) (Fibroblast [1]; 12 h, replicate 2): 10% and 9%
- Population Tubulin-Different-Phenotype (%) (Fibroblast [1]; 12 h, replicate 2): 20% and 11%
- Total Cell Count (Fibroblast [1]; 12 h, replicate 2): 56 and 80
- Population Apoptotic (%) (Fibroblast [1]; 24 h, replicate 1): 77% and 62%
- Population Fragmented Nuclei (%) (Fibroblast [1]; 24 h, replicate 1): 22% and 19%
- Population Healthy Nuclei (%) (Fibroblast [1]; 24 h, replicate 1): 66% and 62%
- Population Hoechst High Intensity Objects (%) (Fibroblast [1]; 24 h, replicate 1): 13% and 11%
- Population Membrane Permeable-Phenotype (%) (Fibroblast [1]; 24 h, replicate 1): 6% and 4%
- Population Mitochondria Different-Phenotype (%) (Fibroblast [1]; 24 h, replicate 1): 0% and 8%
- Population Mitotic Cells (%) (Fibroblast [1]; 24 h, replicate 1): 22% and 38%
- Population Normal (%) (Fibroblast [1]; 24 h, replicate 1): 86% and 88%
- Population Pyknosed Nuclei (%) (Fibroblast [1]; 24 h, replicate 1): 10% and 18%
- Population Tubulin-Different-Phenotype (%) (Fibroblast [1]; 24 h, replicate 1): 0% and 11%
- Total Cell Count (Fibroblast [1]; 24 h, replicate 1): 238 and 311
- Population Fragmented Nuclei (%) (Fibroblast [1]; 24 h, replicate 2): 51% and 63%
- Population Healthy Nuclei (%) (Fibroblast [1]; 24 h, replicate 2): 35% and 23%
- Population Hoechst High Intensity Objects (%) (Fibroblast [1]; 24 h, replicate 2): 31% and 42%
- Population Membrane Permeable-Phenotype (%) (Fibroblast [1]; 24 h, replicate 2): 10% and 28%
- Population Normal (%) (Fibroblast [1]; 24 h, replicate 2): 68% and 57%
- Population Pyknosed Nuclei (%) (Fibroblast [1]; 24 h, replicate 2): 12% and 13%
- Total Cell Count (Fibroblast [1]; 24 h, replicate 2): 79 and 52
- Growth Rate (HEK-293T [2]; [7]): 0
- Growth Rate (HEK-293T [2]; [8]): 0
- Growth Rate (HEK-293T [2]; [9]): 0
- Growth Rate (HEK-293T [2]; [10]): 0
- Growth Rate (HEK-293T [2]; [11]): 0
- Population Apoptotic (%) (U2OS [3]; 12 h, replicate 1): 45% and 28%
- Population Fragmented Nuclei (%) (U2OS [3]; 12 h, replicate 1): 7% and 4%
- Population Healthy Nuclei (%) (U2OS [3]; 12 h, replicate 1): 83% and 87%
- Population Hoechst High Intensity Objects (%) (U2OS [3]; 12 h, replicate 1): 2% and 3%
- Population Membrane Permeable-Phenotype (%) (U2OS [3]; 12 h, replicate 1): 16% and 7%
- Population Mitochondria Different-Phenotype (%) (U2OS [3]; 12 h, replicate 1): 10% and 26%
- Population Mitotic Cells (%) (U2OS [3]; 12 h, replicate 1): 55% and 71%
- Population Normal (%) (U2OS [3]; 12 h, replicate 1): 97% and 96%
- Population Pyknosed Nuclei (%) (U2OS [3]; 12 h, replicate 1): 9% and 8%
- Population Tubulin-Different-Phenotype (%) (U2OS [3]; 12 h, replicate 1): 8% and 17%
- Total Cell Count (U2OS [3]; 12 h, replicate 1): 177 and 289
- Population Apoptotic (%) (U2OS [3]; 12 h, replicate 2): 0% and 16%
- Population Fragmented Nuclei (%) (U2OS [3]; 12 h, replicate 2): 9% and 8%
- Population Healthy Nuclei (%) (U2OS [3]; 12 h, replicate 2): 80% and 85%
- Population Hoechst High Intensity Objects (%) (U2OS [3]; 12 h, replicate 2): 5% and 14%
- Population Mitotic Cells (%) (U2OS [3]; 12 h, replicate 2): 100% and 83%
- Population Normal (%) (U2OS [3]; 12 h, replicate 2): 94% and 85%
- Population Pyknosed Nuclei (%) (U2OS [3]; 12 h, replicate 2): 10% and 5%
- Population Tubulin-Different-Phenotype (%) (U2OS [3]; 12 h, replicate 2): 20% and 13%
- Total Cell Count (U2OS [3]; 12 h, replicate 2): 120 and 259
- Population Apoptotic (%) (U2OS [3]; 24 h, replicate 1): 21%
- Population Healthy Nuclei (%) (U2OS [3]; 24 h, replicate 1): 70% and 92%
- Population Hoechst High Intensity Objects (%) (U2OS [3]; 24 h, replicate 1): 3% and 2%
- Population Mitochondria Different-Phenotype (%) (U2OS [3]; 24 h, replicate 1): 13% and 26%
- Population Mitotic Cells (%) (U2OS [3]; 24 h, replicate 1): 78%
- Population Normal (%) (U2OS [3]; 24 h, replicate 1): 96% and 97%
- Population Pyknosed Nuclei (%) (U2OS [3]; 24 h, replicate 1): 21%
- Total Cell Count (U2OS [3]; 24 h, replicate 1): 241 and 253
- Population Apoptotic (%) (U2OS [3]; 24 h, replicate 2): 20% and 28%
- Population Fragmented Nuclei (%) (U2OS [3]; 24 h, replicate 2): 13% and 6%
- Population Healthy Nuclei (%) (U2OS [3]; 24 h, replicate 2): 68% and 87%
- Population Hoechst High Intensity Objects (%) (U2OS [3]; 24 h, replicate 2): 6% and 8%
- Population Membrane Permeable-Phenotype (%) (U2OS [3]; 24 h, replicate 2): 18% and 6%
- Population Mitochondria Different-Phenotype (%) (U2OS [3]; 24 h, replicate 2): 17% and 29%
- Population Mitotic Cells (%) (U2OS [3]; 24 h, replicate 2): 79% and 71%
- Population Normal (%) (U2OS [3]; 24 h, replicate 2): 93% and 91%
- Population Tubulin-Different-Phenotype (%) (U2OS [3]; 24 h, replicate 2): 22%
- Total Cell Count (U2OS [3]; 24 h, replicate 2): 134 and 195
- Growth Rate (Fibroblast [4]; [8]): 0
- Growth Rate (Fibroblast [4]; [9]): 0
- Growth Rate (Fibroblast [4]; [10]): 0
- Growth Rate (Fibroblast [4]; [11]): 0
- Growth Rate (U2OS [5]; [7]): 0
- Growth Rate (U2OS [5]; [8]): 0
- Growth Rate (U2OS [5]; [9]): 0
- Growth Rate (U2OS [5]; [10]): 0
- Growth Rate (U2OS [5]; [11]): 0
- Population Apoptotic (%) (HEK-293T [6]; 12 h, replicate 1): 14% and 17%
- Population Fragmented Nuclei (%) (HEK-293T [6]; 12 h, replicate 1): 23% and 22%
- Population Healthy Nuclei (%) (HEK-293T [6]; 12 h, replicate 1): 31% and 60%
- Population Hoechst High Intensity Objects (%) (HEK-293T [6]; 12 h, replicate 1): 17% and 14%
- Population Membrane Permeable-Phenotype (%) (HEK-293T [6]; 12 h, replicate 1): 7% and 4%
- Population Mitochondria Different-Phenotype (%) (HEK-293T [6]; 12 h, replicate 1): 5% and 3%
- Population Mitotic Cells (%) (HEK-293T [6]; 12 h, replicate 1): 85% and 82%
- Population Normal (%) (HEK-293T [6]; 12 h, replicate 1): 82% and 85%
- Population Pyknosed Nuclei (%) (HEK-293T [6]; 12 h, replicate 1): 45% and 17%
- Population Tubulin-Different-Phenotype (%) (HEK-293T [6]; 12 h, replicate 1): 6% and 1%
- Total Cell Count (HEK-293T [6]; 12 h, replicate 1): 531 and 471
- Population Apoptotic (%) (HEK-293T [6]; 12 h, replicate 2): 13% and 5%
- Population Healthy Nuclei (%) (HEK-293T [6]; 12 h, replicate 2): 76% and 84%
- Population Hoechst High Intensity Objects (%) (HEK-293T [6]; 12 h, replicate 2): 4% and 2%
- Population Membrane Permeable-Phenotype (%) (HEK-293T [6]; 12 h, replicate 2): 1% and 0%
- Population Mitotic Cells (%) (HEK-293T [6]; 12 h, replicate 2): 86% and 94%
- Population Normal (%) (HEK-293T [6]; 12 h, replicate 2): 95% and 97%
- Population Tubulin-Different-Phenotype (%) (HEK-293T [6]; 12 h, replicate 2): 10% and 4%
- Total Cell Count (HEK-293T [6]; 12 h, replicate 2): 940 and 1848
- Population Apoptotic (%) (HEK-293T [6]; 24 h, replicate 1): 19% and 16%
- Population Fragmented Nuclei (%) (HEK-293T [6]; 24 h, replicate 1): 22% and 21%
- Population Healthy Nuclei (%) (HEK-293T [6]; 24 h, replicate 1): 34% and 70%
- Population Hoechst High Intensity Objects (%) (HEK-293T [6]; 24 h, replicate 1): 14% and 9%
- Population Membrane Permeable-Phenotype (%) (HEK-293T [6]; 24 h, replicate 1): 7% and 8%
- Population Mitotic Cells (%) (HEK-293T [6]; 24 h, replicate 1): 80% and 83%
- Population Normal (%) (HEK-293T [6]; 24 h, replicate 1): 85% and 90%
- Total Cell Count (HEK-293T [6]; 24 h, replicate 1): 487 and 501
- Population Apoptotic (%) (HEK-293T [6]; 24 h, replicate 2): 4% and 8%
- Population Healthy Nuclei (%) (HEK-293T [6]; 24 h, replicate 2): 67% and 71%
- Population Hoechst High Intensity Objects (%) (HEK-293T [6]; 24 h, replicate 2): 4% and 6%
- Population Membrane Permeable-Phenotype (%) (HEK-293T [6]; 24 h, replicate 2): 2% and 1%
- Population Mitochondria Different-Phenotype (%) (HEK-293T [6]; 24 h, replicate 2): 22%
- Population Mitotic Cells (%) (HEK-293T [6]; 24 h, replicate 2): 95% and 91%
- Population Normal (%) (HEK-293T [6]; 24 h, replicate 2): 95% and 93%
